Laboratory results from ChEMBL document CHEMBL4396972, “Glycyrrhizic acid derivatives as Dengue virus inhibitors” (Bioorg Med Chem Lett, 2019).
Calls of active or inactive are those of the source. No cut-off for these calls is given here.

Tests used:
dengue virus type 2 [1] = assay: Antiviral activity against DENV2 16681 infected in African green monkey Vero E6 cells assessed as reduction in virus induced cytopathic effect at 10 uM measured after 96 hrs by reverse phase contrast microscopy; format: functional, organism-based; details: Vero C1008
Summary of the method: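 Vero E6 cells in supporting DMEM infected with DENV2 strain 16681 (MOI 0.01), then treated immediately with compound at 10 μM. After 96 h incubation, cytopathic effect photographed by reverse phase-contrast microscopy and scored semi-quantitatively (−, +, ++, +++) against infected controls.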

[2] = Therapeutic index, ratio of CC50 for African green monkey Vero E6 cells to IC50 for DENV2 16681 infected in African green monkey Vero E6 cells; format: toxicity, Vero C1008; details: read-out: Ratio CC50/IC50
Summary of the method: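 TI = CC50/IC50. CC50 comes from the Vero E6 MTT survival test. IC50 comes from the NS4B-positive cell fraction by immunofluorescence in DENV2 16681-infected Vero E6 cells (MOI 0.01, 96 h, 0–10 μM).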

dengue virus type 2 [3] = assay: Antiviral activity against DENV2 16681 infected in African green monkey Vero E6 cells assessed as inhibitory rate of NS4B positive cells measured after 96 hrs incubation by DAPI staining based immunofluorescence method; format: functional, organism-based; details: for IC50: Dengue virus, 16681, Vero C1008, 96 h; for inhibition: Vero C1008
Summary of the method: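 Vero E6 cells in DMEM, infected with DENV2 strain 16681 at MOI 0.01 and treated with compound (0, 0.1, 1, 10 μM; single 10 μM for screening). After 96 h, immunofluorescence with anti-NS4B antibody and DAPI nuclear counterstain. Infectivity = NS4B-positive cells / DAPI-stained cells. Inhibitory rate = (1 − NS4B-positive % treated / NS4B-positive % mock-treated infected) × 100. IC50 derived from NS4B-positive percentages across concentrations.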

dengue virus type 2 [4] = assay: Antiviral activity against DENV2 16681 infected in African green monkey Vero E6 cells assessed as reduction in virus induced cytopathic effect measured after 96 hrs by reverse phase contrast microscopy; format: functional, organism-based; details: Vero C1008
Summary of the method: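 Vero E6 cells in DMEM infected with DENV2 16681 at MOI 0.01, compound added immediately (screen at 10 μM, then 0, 0.1, 1, 10 μM). Photographed 96 h post infection by phase-contrast microscopy. CPE reduction scored qualitatively (−, +, ++, +++).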

dengue virus type 2 [5] = assay: Antiviral activity against DENV2 16681 infected in African green monkey Vero E6 cells assessed as inhibitory rate of NS4B positive cells at 1 uM measured after 96 hrs incubation by DAPI staining based immunofluorescence method; format: functional; details: Dengue virus, 16681, Vero C1008, 96 h
Summary of the method: (§1)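 Vero E6 cells in DMEM infected with DENV2 strain 16681 at MOI 0.01, treated at once with compound (0, 0.1, 1, 10 μM), 96 h. Immunofluorescence with anti-NS4B antibody and DAPI counterstain. Infectivity taken as NS4B-positive cells over DAPI-stained total cells. Inhibitory rate = (1 − NS4B-positive % treated infected / NS4B-positive % mock-treated infected) × 100.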

Vero C1008 = assay: Cytotoxicity against African green monkey Vero E6 cells assessed as reduction in survival rate measured after 48 hrs by MTT assay; format: cell-based; details: chlorocebus sabaeus, vero c1008, 48 h
Summary of the method: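 MTT viability test on Vero E6 cells in DMEM over a range of compound concentrations. CC50 calculated from survival of treated cells relative to mock cells.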

dengue virus type 2 [6] = assay: Antiviral activity against DENV2 16681 infected in human A549 cells assessed as inhibitory rate of NS4B positive cells at 0.1 to 10 uM measured after 120 hrs post infection by DAPI staining based immunofluorescence method; format: functional, organism-based
dengue virus type 2 [7] = assay: Antiviral activity against DENV2 16681 infected in African green monkey Vero E6 cells assessed as inhibitory rate of NS4B positive cells at 10 uM measured after 96 hrs incubation by DAPI staining based immunofluorescence method; format: functional; details: Dengue virus, 16681, Vero C1008, 96 h; summary of the method: as §1
dengue virus type 2 [8] = assay: Antiviral activity against DENV2 16681 infected in human A549 cells assessed as reduction in virus induced cytopathic effect at 0.1 to 10 uM measured after 120 hrs post infection by light microscopy; format: functional, organism-based

Structure (SMILES)	inhibition (dengue virus type 2 [1])	selectivity ratio [2]	IC50 (dengue virus type 2 [3]) [µM]	inhibition (dengue virus type 2 [3])	inhibition (dengue virus type 2 [4])	inhibition at 1 µM (dengue virus type 2 [5]) [%]	CC50 (Vero C1008) [µM]	inhibition (dengue virus type 2 [6])	inhibition at 10 µM (dengue virus type 2 [7]) [%]	inhibition (dengue virus type 2 [8])
CC[C@H](C)[C@H](NC(=O)[C@H]1O[C@@H](O[C@H]2[C@@H](O[C@H]3CC[C@]4(C)[C@H]5C(=O)C=C6[C@@H]7C[C@@](C)(C(=O)N[C@H](C(=O)O)[C@@H](C)CC)CC[C@]7(C)CC[C@@]6(C)[C@]5(C)CC[C@H]4C3(C)C)O[C@H](C(=O)N[C@H](C(=O)O)[C@@H](C)CC)[C@@H](O)[C@@H]2O)[C@H](O)[C@@H](O)[C@@H]1O)C(=O)O	Active	> 76.3	1.3	Dose-dependent effect	Dose-dependent effect	20.2	> 100	Active	95.7	Active
CC1(C)[C@@H](O[C@H]2O[C@H](C(=O)N[C@@H](Cc3ccc(O)cc3)C(=O)O)[C@@H](O)[C@H](O)[C@H]2O[C@@H]2O[C@H](C(=O)N[C@@H](Cc3ccc(O)cc3)C(=O)O)[C@@H](O)[C@H](O)[C@H]2O)CC[C@]2(C)[C@H]3C(=O)C=C4[C@@H]5C[C@@](C)(C(=O)N[C@@H](Cc6ccc(O)cc6)C(=O)O)CC[C@]5(C)CC[C@@]4(C)[C@]3(C)CC[C@@H]12	Active	> 46.5	2.2	Dose-dependent effect	Dose-dependent effect	–	> 100	–	68.5	–
